The text below walks through data of PMC11077555 (Chemical Science, 2024).

One data set deals with human recombinant GCPIII (Homo sapiens, UniProt Q9Y3Q0). The data set can be described thus: Fluorescence polarization. The data set is classed as binding. As to conditions: for fold selectivity (fold higher dissociation constant towards GCPIII): compared to the original HIT3; for Kd: KD,GCPIII; for Kd / affinity against GCPIII (in words): off-DNA FP. A general note: In fluorescence polarisation assays a small probe gives low polarisation when free and higher when bound to something large.

The next data set addresses human recombinant PSMA (Homo sapiens, UniProt Q04609). The data set can be described thus: Fluorescence polarization. The data set is classed as binding.
A further data set relates to PSMA. As to conditions: read-out: IC50,PSMA; cited from earlier work.
The test system of a further data set is HT1080.hPSMA cells. The data set is described as follows: Flow cytometry on HT1080.hPSMA cells. The data set is classed as cell-based, human. To be noted: HT1080.hPSMA vs HT1080.wt; fluorescein-labelled compounds 50-250 nM. In a few lines:
(§1)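 Fluorescein-conjugated test compounds were incubated with PSMA-positive cells (HT1080.hPSMA, LNCaP), with PSMA-negative HT1080.wt cells as reference. Cell-bound fluorescence was measured by flow cytometry to assess recognition of PSMA in a native cellular environment.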
(In general: A flow cytometer gives signals particle by particle.)

The subject of the next data set is HT1080.hPSMA tumors. The data set is described as follows: Quantitative in vivo biodistribution in tumor-bearing mice. To be noted: 2 h after i.v., n = 3. More on the design: species or system BALB/c nude mice.
For data set [1] the following is noted: in combination with best standard of care; cited from earlier work.
Another data set has as its system LNCaP cells. The data set can be described thus: Flow cytometry on LNCaP cells. It is filed as cell-based. As to conditions: HT1080.wt as reference. A digest of the protocol:
as §1

Values joined by “and” are separate entries in the source; they are usually repeats but may differ in a detail not shown here. Equal entries are not always repeated.

human recombinant GCPIII, sequence (Q9Y3Q0 whole entry): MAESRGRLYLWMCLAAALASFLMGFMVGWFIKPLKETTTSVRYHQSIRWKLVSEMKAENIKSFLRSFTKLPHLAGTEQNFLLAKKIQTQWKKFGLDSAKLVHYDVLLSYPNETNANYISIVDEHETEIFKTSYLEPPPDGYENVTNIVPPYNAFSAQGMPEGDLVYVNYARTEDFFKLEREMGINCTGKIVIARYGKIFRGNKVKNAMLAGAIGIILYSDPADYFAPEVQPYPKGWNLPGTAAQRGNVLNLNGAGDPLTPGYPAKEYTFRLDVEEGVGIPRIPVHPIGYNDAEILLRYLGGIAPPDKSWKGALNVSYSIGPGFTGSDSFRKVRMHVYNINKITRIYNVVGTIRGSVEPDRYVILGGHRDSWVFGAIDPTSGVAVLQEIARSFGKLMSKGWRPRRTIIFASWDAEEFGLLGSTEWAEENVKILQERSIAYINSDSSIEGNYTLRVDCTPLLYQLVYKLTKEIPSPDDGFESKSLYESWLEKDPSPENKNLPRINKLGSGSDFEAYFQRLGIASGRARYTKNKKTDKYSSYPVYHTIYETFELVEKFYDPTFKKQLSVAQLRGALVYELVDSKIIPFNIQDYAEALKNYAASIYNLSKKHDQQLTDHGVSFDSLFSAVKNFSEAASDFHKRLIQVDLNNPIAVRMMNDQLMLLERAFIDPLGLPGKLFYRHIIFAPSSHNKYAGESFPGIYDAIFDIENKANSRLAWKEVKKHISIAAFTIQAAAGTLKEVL
human recombinant PSMA, sequence (Q04609 whole entry): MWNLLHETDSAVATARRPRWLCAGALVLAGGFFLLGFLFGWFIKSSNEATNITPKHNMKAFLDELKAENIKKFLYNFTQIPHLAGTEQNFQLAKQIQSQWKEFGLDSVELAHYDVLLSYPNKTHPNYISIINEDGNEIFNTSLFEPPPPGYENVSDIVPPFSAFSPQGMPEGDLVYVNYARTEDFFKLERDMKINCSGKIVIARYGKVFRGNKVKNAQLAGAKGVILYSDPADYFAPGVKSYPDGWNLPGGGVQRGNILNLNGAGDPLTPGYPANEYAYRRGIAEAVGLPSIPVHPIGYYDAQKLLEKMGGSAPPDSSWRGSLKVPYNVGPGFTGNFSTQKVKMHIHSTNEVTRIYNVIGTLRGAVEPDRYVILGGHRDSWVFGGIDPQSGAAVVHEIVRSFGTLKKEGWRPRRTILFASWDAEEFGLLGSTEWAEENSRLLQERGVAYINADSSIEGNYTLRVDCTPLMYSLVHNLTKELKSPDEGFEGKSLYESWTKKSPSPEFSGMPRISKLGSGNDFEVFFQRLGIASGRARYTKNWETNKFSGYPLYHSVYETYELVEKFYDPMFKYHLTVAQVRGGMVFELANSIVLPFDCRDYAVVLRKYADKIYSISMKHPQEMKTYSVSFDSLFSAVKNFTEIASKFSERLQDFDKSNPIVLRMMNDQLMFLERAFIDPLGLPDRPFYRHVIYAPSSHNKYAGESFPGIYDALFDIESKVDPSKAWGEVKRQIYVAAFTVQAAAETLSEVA

Take `C#CC[C@@H](NC(=O)[C@@H]1C[C@@H](C2CCCCC2)CN1C(=O)CSC1CCN(C(=O)CC[C@H](NC(=O)N[C@@H](CCC(=O)O)C(=O)O)C(=O)O)CC1)C(=O)NCCOCCOCCNC(=S)Nc1ccc2c(c1)C(=O)OC21c2ccc(O)cc2Oc2cc(O)ccc21` [Compound 10]: the “fold selectivity (fold higher dissociation constant towards GCPIII)” value on human recombinant GCPIII was around 40 fold. The Kd on human recombinant PSMA was 1.3 ± 0.7 nM.

For the compound `O=C(O)CC[C@H](NC(=O)N[C@@H](CCC(=O)O)C(=O)O)C(=O)O` [HIT3, (2S,2′S)-2,2′-(carbonyldiimino)dipentanedioic acid, reference compound], the Kd was 1.2 nM and 1 nM on human recombinant GCPIII; 1 nM on human recombinant PSMA. In addition, the IC50 in the data set with PSMA is 47 nM.

With `O=C(CCNS(=O)(=O)c1ccc2ccccc2c1)N[C@H]1C[C@H](C(=O)O)N(C(=O)c2nn(-c3ccccc3)c(=O)[nH]c2=O)C1` [HIT2], the “binding to PSMA on cells, fluorescence shift by flow cytometry” value in the data set on HT1080.hPSMA cells is “not able to interact with PSMA on tumor cells”.

With `O=C(O)CNC(=O)c1cc(CNC(=O)c2ccc(CNC(=O)[C@H]3C[C@H](NC(=O)CCNS(=O)(=O)c4ccc5ccccc5c4)CN3C(=O)c3nn(-c4ccccc4)c(=O)[nH]c3=O)cc2)cc(OCC(=O)N[C@@H](CCCCNC(=S)Nc2ccc3c(c2)C(=O)OC32c3ccc(O)cc3Oc3cc(O)ccc32)C(=O)O)c1` [Compound 5], the “affinity against GCPIII (in words)” value on human recombinant GCPIII was “no measurable affinity was detected”.

For `O=C(CCNS(=O)(=O)c1ccc2ccccc2c1)N[C@H]1C[C@H](C(=O)N[C@@H](CCCCNC(=S)Nc2ccc3c(c2)C(=O)OC32c3ccc(O)cc3Oc3cc(O)ccc32)C(=O)O)N(C(=O)c2nn(-c3ccccc3)c(=O)[nH]c2=O)C1` [Compound 6], the “affinity against GCPIII (in words)” value on human recombinant GCPIII was “no measurable affinity was detected”.

For the compound `O=C([O-])CN1CCN(CC(=O)[O-])CCN(CC(=O)NCC2CCC(C(=O)N[C@@H](Cc3ccc4ccccc4c3)C(=O)NCCCC[C@H](NC(=O)N[C@@H](CCC(=O)O)C(=O)O)C(=O)O)CC2)CCN(CC(=O)[O-])CC1.[177Lu+3]` (stereo partly shown) [Pluvicto™], the “Tumor (HT1080.hPSMA) uptake” value in the data set with HT1080.hPSMA tumors (18: 1 nmol/mouse, Pluvicto 0.5 nmol/mouse, 1 MBq) was 32.4 %ID/g. Further, in the data set on HT1080.hPSMA tumors, the Kidney uptake is given as 2.16 %ID/g and the “Tumor-to-organ ratio, Blood (T : B)” value was found to be 2079. Moreover, in data set [1], the overall response rate is reported as 30% and the overall survival is on record as 15.3 months.

Take `O=C(CCNS(=O)(=O)c1ccc2ccccc2c1)N[C@H]1C[C@H](C(=O)NCCOCCOCCNC(=S)Nc2ccc3c(c2)C(=O)OC32c3ccc(O)cc3Oc3cc(O)ccc32)N(C(=O)c2nn(-c3ccccc3)c(=O)[nH]c2=O)C1` [Compound 8, (2R,4S) -N-(2-(2-(2-(3-(3',6'-dihydroxy-3-oxo-3H-spiro[isobenzofuran-1,9'-xanthen]-5-yl)thioureido)ethoxy)ethoxy)ethyl)-1-(3,5-dioxo-2-phenyl-2,3,4,5-tetrahydro-1,2,4-triazine-6-carbonyl)-4-(3-(naphthalene-2-sulfonamido)propanamido)pyrrolidine-2-carboxamide]: the “affinity against GCPIII (in words)” value at human recombinant GCPIII was “no measurable affinity was detected”. Also, the dissociation constant (Kd) at human recombinant PSMA was above 10000 nM.

As for `N#Cc1cccc(C[C@H](NC(=O)c2nn(-c3ccccc3)c(=O)[nH]c2=O)C(=O)N[C@@H](Cc2ccc(CP(=O)(O)O)cc2)C(=O)N[C@@H](CCCCNC(=S)Nc2ccc3c(c2)C(=O)OC32c3ccc(O)cc3Oc3cc(O)ccc32)C(=O)O)c1` [Compound 1], the values for the Kd on human recombinant GCPIII and on human recombinant PSMA were 600 ± 3 nM and 260 ± 5 nM, respectively.

For `O=C(O)CNC(=O)c1cc(CNC(=O)c2ccc(CNC(=O)[C@H]3C[C@H](NC(=O)CCNS(=O)(=O)c4ccc5ccccc5c4)CN3C(=O)c3nn(-c4ccccc4)c(=O)[nH]c3=O)cc2)cc(OCC(=O)NCCOCCOCCNC(=S)Nc2ccc3c(c2)C(=O)OC32c3ccc(O)cc3Oc3cc(O)ccc32)c1` [Compound 7], the “affinity against GCPIII (in words)” value on human recombinant GCPIII is recorded as “no measurable affinity was detected”.

`O=C(O)CC[C@H](NC(=O)N[C@@H](CCC(=O)NCCOCCOCCNC(=S)Nc1ccc2c(c1)C(=O)OC21c2ccc(O)cc2Oc2cc(O)ccc21)C(=O)O)C(=O)O` [Compound 12]: the “binding to PSMA on cells, fluorescence shift by flow cytometry” value in the data set with LNCaP cells and in the data set on HT1080.hPSMA cells was “avidly bound to PSMA” in each case.

For the compound `C#CC[C@H](NC(=O)[C@@H]1C[C@@H](C2CCCCC2)CN1C(=O)CSC1CCN(C(=O)CC[C@H](NC(=O)N[C@@H](CCC(=O)O)C(=O)O)C(=O)O)CC1)C(=O)NCCOCCOCCNC(=S)Nc1ccc2c(c1)C(=O)OC21c2ccc(O)cc2Oc2cc(O)ccc21` [Compound 9], the “fold selectivity (fold higher dissociation constant towards GCPIII)” value on human recombinant GCPIII is around 40 fold. Further, the Kd on human recombinant PSMA came out at 0.9 ± 0.5 nM.

Broadly, the Kd is the free concentration of one partner at which half of the binding sites on the other are occupied at equilibrium, for simple one-to-one binding. As a reminder, the IC50 is the point on the concentration scale where inhibition reaches its midpoint.
